Measurements: paper PMC5885750 (Bioorganic & medicinal chemistry letters, 2018)

Columns and labels:
[1] = target: T1, Heptosyltransferase I (HepI) (Escherichia coli, UniProt P24173); assay: Kinetic characterization of inhibition mechanism; type: biochemical
Method in brief: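 Rates at rising inhibitor levels fitted to a mixed (noncompetitive) equation with Ks, Ki and α. α marks preference for free enzyme (>1), ternary complex (<1) or neither (=1). It is judged from whether Km rises, falls or stays unchanged as inhibitor increases. ODLA acceptor was varied in the ODLA series.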

[2] = target: T1, Heptosyltransferase I (HepI); assay: Inhibition of HepI catalysis with substrates ODLA and ADP-Heptose; type: biochemical

T1 sequence (P24173 whole entry): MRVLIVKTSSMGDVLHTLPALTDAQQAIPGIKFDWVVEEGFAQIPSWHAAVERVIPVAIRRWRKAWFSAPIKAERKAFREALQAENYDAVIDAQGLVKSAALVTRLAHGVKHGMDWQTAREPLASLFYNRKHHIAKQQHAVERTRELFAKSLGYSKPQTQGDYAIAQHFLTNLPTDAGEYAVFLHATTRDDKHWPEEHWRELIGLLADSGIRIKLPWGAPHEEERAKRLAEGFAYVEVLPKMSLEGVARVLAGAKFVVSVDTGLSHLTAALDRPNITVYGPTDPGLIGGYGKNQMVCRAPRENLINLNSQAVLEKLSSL

| Compound | kcat ADP-Heptose ([1]; [Inhibitor] 10 μM) [s⁻¹] | kcat ODLA ([1]; [Inhibitor] 10 μM) [s⁻¹] | kcat ADP-Heptose ([1]; [Inhibitor] 100 μM) [s⁻¹] | kcat ODLA ([1]; [Inhibitor] 100 μM) [s⁻¹] | kcat ADP-Heptose ([1]; [Inhibitor] 1000 μM) [s⁻¹] | kcat ODLA ([1]; [Inhibitor] 1000 μM) [s⁻¹] | type of inhibition against ODLA ([1]; acceptor substrate ODLA varied) | α (preference for free enzyme or ES complex) ([1]; against ADP-Heptose, α<1 = prefers ES complex) | type of inhibition against ADP-Heptose ([1]; donor substrate ADP-Heptose varied) | inhibition of HepI activity (in words) [2] |
| --- | --- | --- | --- | --- | --- | --- | --- | --- | --- | --- |
| CCCC/C=C/CO[C@@H]1O[C@H](CO)[C@@H](O)[C@H](O)[C@H]1O [Compound 7, hexene-β-D-glucopyranoside] | 2.8 ± 0.3 | 1.4 ± 0.03 | 1.6 ± 0.1 | 1.3 ± 0.004 | 0.76 ± 0.08 | 0.9 ± 0.2 | uncompetitive inhibition | < 1 | noncompetitive (mixed-competitive) inhibition |  |
| CCCCCCCCO[C@@H]1O[C@H](CO)[C@@H](O)[C@H](O)[C@H]1O [n-Octyl-β-D-glucopyranoside] |  |  |  |  |  |  |  |  |  | small degree of inhibition |
